Reference: ChEMBL document CHEMBL1155413, “Synthesis and evaluation of a library of 2,5-bisdiamino-benzoquinone derivatives as probes to modulate protein-protein interactions in prions” (Bioorg Med Chem Lett, 2010)

How the values were obtained:
Type in all cases: cell-based
[1] = Cytotoxicity against mouse ScGT1 cells at 1 uM after 5 days by calcein-AM staining; details: scgt1, 120 h
How it was run: (§1)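 ScGT1 cells in DMEM + 10% FBS, plated at 25000 cells per well. Compounds dissolved in 100% DMSO and diluted in PBS, then added at 1 nM–10 μM for 5 days at 37 °C, 5% CO₂. Viability read by Calcein-AM fluorescence on a plate reader as percent viable cells vs untreated control; LC₅₀ taken as the 50% lethal concentration.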

[2] = Antiprion activity against scrapie prion protein replication in mouse ScGT1 cells assessed as inhibition of formation of PrPSc from PrPc […] after 5 days by western-blot analysis; details: ScGT1, 120 h
How it was run: (§2)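 ScGT1 cells in DMEM + 10% FBS, split 1:10 into Petri dishes and grown 2 days at 37 °C, 5% CO₂. Compounds added at non-toxic concentrations from 0.1 nM upward and left 5 days. Proteins then extracted, quantified, digested with proteinase K and Western-blotted. Densitometry of PK-resistant PrP gives percent remaining vs untreated cells; EC₅₀ taken as the concentration for half-maximal inhibition.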

ScGT1 = assay: Antiprion activity against scrapie prion protein replication in mouse ScGT1 cells assessed as inhibition of formation of PrPSc from PrPc after 5 days by western-blot analysis; parameters: concentration or dose not given beside the values; details: dose or concentration not given here; how it was run: as §2
[3] = Cytotoxicity against mouse ScGT1 cells at after 5 days by calcein-AM staining; details: read-out: LC50; how it was run: as §1

In the case of `COC(=O)[C@H](C)NC1=C(Cl)C(=O)C(N[C@@H](Cc2c[nH]c3ccccc23)C(=O)OC)=C(Cl)C1=O`, the Activity [1] is reported as 96%, the EC50 [2] is reported as 7700 nM and the inhibition (ScGT1) is reported as 0.25%.
`COC(=O)[C@H](C)NC1=C(Cl)C(=O)C(N[C@@H](C)C(=O)OC)=C(Cl)C1=O` showed an Activity [1] of 71.6% and an inhibition (ScGT1) of 0.36%.
With `COC(=O)[C@H](C)NC1=C(Cl)C(=O)C(N[C@@H](Cc2ccccc2)C(=O)OC)=C(Cl)C1=O` the Activity [1] was 68.4%, the EC50 [2] was 870 nM and the CC50 at 120 h [3] was 2400 nM. The inhibition (ScGT1) was 73.2%.
Compound `COC(=O)[C@H](C)NC1=C(Br)C(=O)C(N[C@@H](Cc2ccccc2)C(=O)OC)=C(Br)C1=O` has an Activity [1] of 80.2%, an EC50 [2] of 3600 nM and an inhibition (ScGT1) of 18.1%.
Compound `CC[C@H](C)[C@@H](NC1=C(Cl)C(=O)C(N[C@@H](C)C(=O)OC)=C(Cl)C1=O)C(=O)OC` has an Activity [1] of 88.2% and an inhibition (ScGT1) of 6.6%.
For `COC(=O)[C@H](C)NC1=C(Br)C(=O)C(N[C@@H](C)C(=O)OC)=C(Br)C1=O`, the Activity [1] was 91.2% and the inhibition (ScGT1) was 0.29%.
With `COC(=O)[C@H](C)NC1=C(Br)C(=O)C(N[C@@H](Cc2c[nH]c3ccccc23)C(=O)OC)=C(Br)C1=O` the Activity [1] was 65.9% and the inhibition (ScGT1) was 0.43%.
`COC(=O)[C@H](C)NC1=C(Br)C(=O)C(N[C@@H](CCSC)C(=O)OC)=C(Br)C1=O` showed an Activity [1] of 96.1% and an inhibition (ScGT1) of 11.4%.
For `CC[C@H](C)[C@@H](NC1=C(Br)C(=O)C(N[C@@H](C)C(=O)OC)=C(Br)C1=O)C(=O)OC`, the Activity [1] was 91.3% and the inhibition (ScGT1) was 28.1%.
`COC(=O)[C@H](C)NC1=C(Cl)C(=O)C(N[C@@H](CCCCNC(=O)OC(C)(C)C)C(=O)OC)=C(Cl)C1=O` gave an Activity [1] of 40.7%.
`COC(=O)[C@H](C)NC1=C(Br)C(=O)C(N[C@@H](CCCNC(=N)N[N+](=O)[O-])C(=O)OC)=C(Br)C1=O` gave an Activity [1] of 74.1% and an inhibition (ScGT1) of 0.31%.
For `COC(=O)[C@H](C)NC1=C(Cl)C(=O)C(N[C@@H](CCSC)C(=O)OC)=C(Cl)C1=O`, the Activity [1] was 95.5% and the inhibition (ScGT1) was 4.8%.
`COC(=O)[C@H](C)NC1=C(Cl)C(=O)C(N[C@@H](CCCNC(=N)N[N+](=O)[O-])C(=O)OC)=C(Cl)C1=O` gave an Activity [1] of 81.4% and an inhibition (ScGT1) of 0.23%.
`COC(=O)[C@H](C)NC1=C(Br)C(=O)C(N[C@@H](CCCCNC(=O)OC(C)(C)C)C(=O)OC)=C(Br)C1=O` gave an Activity [1] of 52.3%.
